ChEMBL document CHEMBL2396577, “Design, synthesis and biological activity evaluation of desloratadine analogues as H1 receptor antagonists” (Bioorg Med Chem, 2013)

Columns and labels:
Cavia porcellus [1] = assay: Antiasthamatic activity in histamine-induced guinea pig asthma model assessed as prolongation of asthmogenic latent period at 0.01 mg/kg, ig pretreated for 60 mins prior to histamine-challenge (reference value: 127.10 +/- 40.46 seconds); format: functional; settings: route intragastric
[2] = biological target: Histamine H1 receptor (Cavia porcellus) (UniProt P31389); assay: Antagonist activity at histamine H1 receptor in guinea pig ileum assessed as inhibition of histamine-induced smooth muscle spasm at 0.2 mg/mL after 3 mins (reference value: 1.27 +/- 5.65%); format: tissue-based; parameters: scale not given: the % may be the effect or the level left
Histamine H1 receptor (Cavia porcellus), sequence (P31389 whole entry): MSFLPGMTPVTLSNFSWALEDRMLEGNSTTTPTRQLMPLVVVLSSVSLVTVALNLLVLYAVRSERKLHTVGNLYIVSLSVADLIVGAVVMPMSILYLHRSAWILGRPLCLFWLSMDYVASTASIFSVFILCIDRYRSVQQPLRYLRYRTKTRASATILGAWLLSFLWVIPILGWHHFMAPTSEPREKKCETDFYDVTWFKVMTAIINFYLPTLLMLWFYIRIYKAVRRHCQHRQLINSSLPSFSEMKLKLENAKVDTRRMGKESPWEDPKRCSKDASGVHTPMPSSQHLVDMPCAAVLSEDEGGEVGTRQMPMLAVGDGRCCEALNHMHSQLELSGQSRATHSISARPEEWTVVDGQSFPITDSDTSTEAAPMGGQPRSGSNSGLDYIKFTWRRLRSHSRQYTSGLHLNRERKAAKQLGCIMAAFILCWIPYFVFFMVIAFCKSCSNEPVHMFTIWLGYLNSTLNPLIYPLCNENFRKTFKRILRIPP

[3] = biological target: Histamine H1 receptor (Cavia porcellus) (UniProt P31389); assay: Antagonist activity at histamine H1 receptor in guinea pig ileum assessed as inhibition of histamine-induced smooth muscle contraction at 0.2 mg/mL after 3 mins (reference value: 3.37 +/- 1.05 g); format: tissue-based
Ileum [4] = assay: Toxicity in guinea pig ileum assessed as effect on acetylcholine-induced smooth muscle spasm at 0.2 ug/mL after 3 mins (reference value: 1.31 +/- 3.66%); format: tissue-based, Cavia porcellus; settings: in vivo
Ileum [5] = assay: Toxicity in guinea pig ileum assessed as effect on acetylcholine-induced smooth muscle spasm at 0.6 ug/mL after 3 mins (reference value: 1.31 +/- 3.66%); format: tissue-based, Cavia porcellus; settings: in vivo
Ileum [6] = assay: Toxicity in guinea pig ileum assessed as effect on acetylcholine-induced smooth muscle contraction at 0.2 ug/mL after 3 mins (reference value: 5.17 +/- 0.36 g); format: tissue-based, Cavia porcellus
Ileum [7] = assay: Toxicity in guinea pig ileum assessed as effect on acetylcholine-induced smooth muscle contraction at 0.6 ug/mL after 3 mins (reference value: 5.17 +/- 0.36 g); format: tissue-based, Cavia porcellus
Mus musculus [8] = assay: Toxicity in mouse assessed as effect on pentobarbital sodium-induced hypnotic effect measured as recovery of righting reflex at 100 mg/kg pretreated for 30 mins prior to pentobarbital sodium-challenge; format: organism-based; parameters: dose 100 mg/kg; settings: in vivo
Mus musculus [9] = assay: Toxicity in mouse assessed as effect on pentobarbital sodium-induced hypnotic effect measured as recovery of righting reflex at 50 mg/kg pretreated for 30 mins prior to pentobarbital sodium-challenge; format: organism-based; parameters: dose 50 mg/kg; settings: in vivo
Mus musculus [10] = assay: Toxicity in mouse assessed as effect on pentobarbital sodium-induced hypnotic effect measured as loss of righting reflex latency at 200 mg/kg pretreated for 30 mins prior to pentobarbital sodium-challenge; format: organism-based; parameters: dose 200 mg/kg; settings: in vivo
Mus musculus [11] = assay: Toxicity in mouse assessed as effect on pentobarbital sodium-induced hypnotic effect measured as loss of righting reflex latency at 50 mg/kg pretreated for 30 mins prior to pentobarbital sodium-challenge; format: organism-based; parameters: dose 50 mg/kg; settings: in vivo
Mus musculus [12] = assay: Toxicity in mouse assessed as change in body activity at 0.05 to 0.2 mg/kg measured for 7 days; format: organism-based; parameters: dose 0.05-0.2 mg/kg; settings: in vivo, 168 h
Method in brief: (§1)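 Groups of 10 received saline 10 mL/kg, desloratadine 1 mg/kg, or compound at a low dose (0.05 mg/kg) or high dose (0.2 mg/kg), all at a dosing volume of 10 mL/kg. Over the following seven days, mental state, body activity and abnormal signs were observed: sleep, excitement, irritability, convulsion, salivation and muscle tremor.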

Mus musculus [13] = assay: Toxicity in mouse assessed as change in mental state at 0.05 to 0.2 mg/kg measured for 7 days; format: organism-based; parameters: dose 0.05-0.2 mg/kg; settings: in vivo, 168 h; method in brief: as §1
Mus musculus [14] = assay: Toxicity in mouse assessed as muscle tremor at 0.05 to 0.2 mg/kg measured for 7 days; format: organism-based, Muscle tissue; parameters: dose 0.05-0.2 mg/kg; settings: in vivo, 168 h; method in brief: as §1
Mus musculus [15] = assay: Toxicity in mouse assessed as salivation at 0.05 to 0.2 mg/kg measured for 7 days; format: organism-based; parameters: dose 0.05-0.2 mg/kg; settings: in vivo, 168 h; method in brief: as §1
Mus musculus [16] = assay: Toxicity in mouse assessed as irritability at 0.05 to 0.2 mg/kg measured for 7 days; format: organism-based; parameters: dose 0.05-0.2 mg/kg; settings: in vivo, 168 h; method in brief: as §1
Mus musculus [17] = assay: Toxicity in mouse assessed as convulsion at 0.05 to 0.2 mg/kg measured for 7 days; format: organism-based; parameters: dose 0.05-0.2 mg/kg; settings: in vivo, 168 h; method in brief: as §1
Mus musculus [18] = assay: Toxicity in mouse assessed as excitement at 0.05 to 0.2 mg/kg measured for 7 days; format: organism-based; parameters: dose 0.05-0.2 mg/kg; settings: in vivo, 168 h; method in brief: as §1
Mus musculus [19] = assay: Toxicity in mouse assessed as sleep abnormality at 0.05 to 0.2 mg/kg measured for 7 days; format: organism-based; parameters: dose 0.05-0.2 mg/kg; settings: in vivo, 168 h; method in brief: as §1
Mus musculus [20] = assay: Toxicity in mouse assessed as effect on pentobarbital sodium-induced hypnotic effect measured as recovery of righting reflex at 1 mg/kg pretreated for 30 mins prior to pentobarbital sodium-challenge; format: organism-based; parameters: dose 1 mg/kg; settings: in vivo
Method in brief: (§2)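 Mice, 10 per group. Groups: saline, pentobarbital alone, pentobarbital plus desloratadine 1 mg/kg, pentobarbital plus test agent at 0.05 or 0.2 mg/kg. 30 min after dosing, 1% pentobarbital sodium given i.p. at 100 mg/kg (10 mL/kg). Latency to loss of righting reflex and time to its recovery recorded, in min.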

Cavia porcellus [21] = assay: Antiasthamatic activity in histamine-induced guinea pig asthma model assessed as prolongation of asthmogenic latent period at 1 mg/kg, ig pretreated for 60 mins prior to histamine-challenge (reference value: 127.10 +/- 40.46 seconds); format: functional; settings: route intragastric
Mus musculus [22] = assay: Toxicity in mouse assessed as effect on pentobarbital sodium-induced hypnotic effect measured as loss of righting reflex latency at 1 mg/kg pretreated for 30 mins prior to pentobarbital sodium-challenge; format: organism-based; parameters: dose 1 mg/kg; settings: in vivo; method in brief: as §2
Ileum [23] = assay: Toxicity in guinea pig ileum assessed as effect on acetylcholine-induced smooth muscle spasm at 1.4 ug/mL after 3 mins (reference value: 1.31 +/- 3.66%); format: tissue-based, Cavia porcellus; settings: in vivo
Ileum [24] = assay: Toxicity in guinea pig ileum assessed as effect on acetylcholine-induced smooth muscle spasm at 2 ug/mL after 3 mins (reference value: 1.31 +/- 3.66%); format: tissue-based, Cavia porcellus; settings: in vivo
Ileum [25] = assay: Toxicity in guinea pig ileum assessed as effect on acetylcholine-induced smooth muscle contraction at 1.4 ug/mL after 3 mins (reference value: 5.17 +/- 0.36 g); format: tissue-based, Cavia porcellus
Ileum [26] = assay: Toxicity in guinea pig ileum assessed as effect on acetylcholine-induced smooth muscle contraction at 2 ug/mL after 3 mins (reference value: 5.17 +/- 0.36 g); format: tissue-based, Cavia porcellus
Ileum [27] = assay: Toxicity in guinea pig ileum assessed as effect on acetylcholine-induced smooth muscle spasm at 0.1 ug/mL after 3 mins (reference value: 1.31 +/- 3.66%); format: tissue-based, Cavia porcellus; settings: in vivo
Ileum [28] = assay: Toxicity in guinea pig ileum assessed as effect on acetylcholine-induced smooth muscle contraction at 0.1 ug/mL after 3 mins (reference value: 5.17 +/- 0.36 g); format: tissue-based, Cavia porcellus

SMILES	Time (Cavia porcellus [1])	Activity [2]	Activity [3]	Time (Mus musculus [8])	Time (Mus musculus [9])	Time (Mus musculus [10])	Time (Mus musculus [11])	Activity (Mus musculus [12])	Activity (Mus musculus [13])	Activity (Mus musculus [14])	Activity (Mus musculus [15])	Activity (Mus musculus [16])	Activity (Mus musculus [17])	Activity (Mus musculus [18])	Activity (Mus musculus [19])	other results
OC1CCC(N2CCC(=C3c4ccc(Cl)cc4CCc4cccnc43)CC2)CC1 (stereo not given)	222 s	13%	2.93 g	–	–	–	–	–	–	–	–	–	–	–	–	–
NCCCN1CCC(=C2c3ccc(Cl)cc3CCc3cccnc32)CC1	182.8 s	26%	2.36 g	–	–	–	–	–	–	–	–	–	–	–	–	–
CCCN1CCC(=C2c3ccc(Cl)cc3CCc3cccnc32)CC1	255.1 s	42.5%	1.8 g	99 min	76 min	1.61 min	1.47 min	Non-toxic	Non-toxic	Non-toxic	Non-toxic	Non-toxic	Non-toxic	Non-toxic	Non-toxic	Activity (Ileum [4]): 56.14%; Activity (Ileum [5]): 73.09%; Activity (Ileum [6]): 7.51 g; Activity (Ileum [7]): 4.38 g
Clc1ccc2c(c1)CCc1cccnc1C2=C1CCN(C2CC=CCC2)CC1 (stereo not given)	262.7 s	28.3%	2.38 g	–	–	–	–	–	–	–	–	–	–	–	–	–
FCCCN1CCC(=C2c3ccc(Cl)cc3CCc3cccnc32)CC1	269.4 s	48.7%	1.74 g	123 min	98 min	1.45 min	1.47 min	Non-toxic	Non-toxic	Non-toxic	Non-toxic	Non-toxic	Non-toxic	Non-toxic	Non-toxic	Activity (Ileum [4]): 54.35%; Activity (Ileum [5]): 62.47%; Activity (Ileum [6]): 9.11 g; Activity (Ileum [7]): 6.58 g
Clc1ccc2c(c1)CCc1cccnc1C2=C1CCNCC1 [DESLORATADINE]	–	49.1%	1.67 g	–	–	–	–	–	–	–	–	–	–	–	–	Time (Mus musculus [20]): 93 min; Time (Cavia porcellus [21]): 278.2 s; Time (Mus musculus [22]): 2.23 min
OCCCN1CCC(=C2c3ccc(Cl)cc3CCc3cccnc32)CC1	221.9 s	45.2%	1.73 g	100 min	76 min	1.46 min	1.54 min	Non-toxic	Non-toxic	Non-toxic	Non-toxic	Non-toxic	Non-toxic	Non-toxic	Non-toxic	Activity (Ileum [23]): 58.27%; Activity (Ileum [24]): 67.06%; Activity (Ileum [25]): 6.72 g; Activity (Ileum [26]): 6.04 g
CN1[C@@H]2CC[C@H]1CC(OC(=O)[C@H](CO)c1ccccc1)C2 (stereo partly drawn) [ENDO-ATROPINE]	–	–	–	–	–	–	–	–	–	–	–	–	–	–	–	Activity (Ileum [27]): 74.9%; Activity (Ileum [28]): 3.47 g
Clc1ccc2c(c1)CCc1cccnc1C2=C1CCN(C2CCCCC2)CC1	250.3 s	29.4%	2.57 g	–	–	–	–	–	–	–	–	–	–	–	–	–
CN(C)CCCN1CCC(=C2c3ccc(Cl)cc3CCc3cccnc32)CC1	212.8 s	30.4%	2.66 g	–	–	–	–	–	–	–	–	–	–	–	–	–
Clc1ccc2c(c1)CCc1cccnc1C2=C1CCN(C2CCC(Cl)CC2)CC1 (stereo not given)	325.2 s	61.1%	1.29 g	103 min	82 min	1.62 min	1.61 min	Non-toxic	Non-toxic	Non-toxic	Non-toxic	Non-toxic	Non-toxic	Non-toxic	Non-toxic	Activity (Ileum [23]): 61.39%; Activity (Ileum [24]): 70.61%; Activity (Ileum [25]): 5.59 g; Activity (Ileum [26]): 4.4 g
ClCCCN1CCC(=C2c3ccc(Cl)cc3CCc3cccnc32)CC1	256.9 s	43%	1.81 g	120 min	97 min	1.58 min	1.48 min	Non-toxic	Non-toxic	Non-toxic	Non-toxic	Non-toxic	Non-toxic	Non-toxic	Non-toxic	Activity (Ileum [5]): 47.21%; Activity (Ileum [23]): 69.51%; Activity (Ileum [7]): 8.56 g; Activity (Ileum [25]): 5.68 g
O=C1c2ccccc2C(=O)N1CCCN1CCC(=C2c3ccc(Cl)cc3CCc3cccnc32)CC1	247.9 s	26.6%	2.71 g	–	–	–	–	–	–	–	–	–	–	–	–	–
